According to ChEMBL document CHEMBL3120161, “Antimycobacterial activity of nitrogen heterocycles derivatives: bipyridine derivatives. Part III” (Eur J Med Chem, 2014):
≈ marks a conversion by molar mass, not a printed value. Calls of active or inactive are those of the source. The rule behind the calls is not given here.

Assays:
[1] = tested on: Mycobacterium tuberculosis; assay: Antimycobacterial activity against Mycobacterium tuberculosis H37Rv ATCC 27294 at 100 ug/ml after 7 days by microplate Alamar blue assay relative to control; type: functional; details: H37Rv ATCC 27294, 168 h
Summary of the method: (§1)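 Cycle 1 HTS MABA: M. tuberculosis H37Rv ATCC 27294 in 7H12 broth, 384-well, final 1% DMSO. Ten twofold dilutions, typically 100 to 0.195 µg/mL. Amikacin controls at 0.17 and 3.20 µM; the high level serves as background for percent inhibition. 7 days at 37 °C, ~95% humidity. Fluorescence read at 535 nm excitation / 590 nm emission.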

[2] = tested on: Mycobacterium tuberculosis; assay: Antimycobacterial activity against Mycobacterium tuberculosis H37Rv ATCC 27294 after 7 days by broth microdilution assay; type: functional; details: H37Rv ATCC 27294, 168 h; summary of the method: as §1
[3] = tested on: Mycobacterium tuberculosis; assay: Antimycobacterial activity against Mycobacterium tuberculosis H37Rv ATCC 27294 at 50 ug/ml after 7 days by microplate Alamar blue assay relative to control; type: functional; details: H37Rv ATCC 27294, 168 h; summary of the method: as §1
[4] = tested on: Mycobacterium tuberculosis; assay: Antimycobacterial activity against Mycobacterium tuberculosis H37Rv ATCC 27294 at 25 ug/ml after 7 days by microplate Alamar blue assay relative to control; type: functional; details: H37Rv ATCC 27294, 168 h; summary of the method: as §1
[5] = tested on: Mycobacterium tuberculosis; assay: Antimycobacterial activity against Mycobacterium tuberculosis H37Rv ATCC 27294 after 7 days by microplate Alamar blue assay; type: functional, organism-based; details: H37Rv ATCC 27294, 168 h; summary of the method: as §1
[6] = tested on: Mycobacterium tuberculosis; assay: Antimycobacterial activity against Mycobacterium tuberculosis H37Rv ATCC 27294 at 12.5 ug/ml after 7 days by microplate Alamar blue assay relative to control; type: functional; details: H37Rv ATCC 27294, 168 h; summary of the method: as §1
[7] = tested on: Mycobacterium tuberculosis; assay: Antimycobacterial activity against Mycobacterium tuberculosis H37Rv ATCC 27294 at 0.16 to 0.31 ug/ml after 7 days by microplate Alamar blue assay relative to control; type: functional; summary of the method: as §1
[8] = tested on: Mycobacterium tuberculosis; assay: Antimycobacterial activity against Mycobacterium tuberculosis H37Rv ATCC 27294 at 0.63 ug/ml after 7 days by microplate Alamar blue assay relative to control; type: functional; details: H37Rv ATCC 27294, 168 h; summary of the method: as §1
[9] = tested on: Mycobacterium tuberculosis; assay: Antimycobacterial activity against Mycobacterium tuberculosis H37Rv ATCC 27294 at 0.08 ug/ml after 7 days by microplate Alamar blue assay relative to control; type: functional; details: H37Rv ATCC 27294, 168 h
[10] = tested on: Mycobacterium tuberculosis; assay: Antimycobacterial activity against Mycobacterium tuberculosis H37Rv ATCC 27294 at 1.25 to 5 ug/ml after 7 days by microplate Alamar blue assay relative to control; type: functional; summary of the method: as §1
[11] = tested on: Mycobacterium tuberculosis; assay: Antimycobacterial activity against Mycobacterium tuberculosis H37Rv ATCC 27294 at 6.25 ug/ml after 7 days by microplate Alamar blue assay relative to control; type: functional; details: H37Rv ATCC 27294, 168 h; summary of the method: as §1
[12] = tested on: Mycobacterium tuberculosis; assay: Antimycobacterial activity against Mycobacterium tuberculosis H37Rv ATCC 27294 at 12.5 to 50 ug/ml after 7 days by microplate Alamar blue assay relative to control; type: functional; summary of the method: as §1
[13] = tested on: Mycobacterium tuberculosis; assay: Antimycobacterial activity against Mycobacterium tuberculosis H37Rv ATCC 27294 at 3.13 ug/ml after 7 days by microplate Alamar blue assay relative to control; type: functional; details: H37Rv ATCC 27294, 168 h; summary of the method: as §1
[14] = tested on: Mycobacterium tuberculosis; assay: Antimycobacterial activity against Mycobacterium tuberculosis H37Rv ATCC 27294 at 1.56 ug/ml after 7 days by microplate Alamar blue assay relative to control; type: functional; details: H37Rv ATCC 27294, 168 h; summary of the method: as §1
[15] = tested on: Mycobacterium tuberculosis; assay: Antimycobacterial activity against Mycobacterium tuberculosis H37Rv SRI 1345 incubated for 7 days under anaerobic condition measured after 7 days of recovery under gaseous condition by low oxygen recovery assay; type: functional
[16] = tested on: Mycobacterium tuberculosis; assay: Antimycobacterial activity against Mycobacterium tuberculosis H37Rv SRI 1345 infected in mouse J774A1 cells assessed as reduction in bacterial growth at 75 ug/ml after 7 days relative to control; type: functional, J774.A1
Summary of the method: (§2)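 Murine J774 macrophages in RPMI 1640 with L-glutamine and FBS, seeded at 2.0 × 10^5 per well in 10% FBS, then switched to 1% FBS. Infected 4 h with H37Rv at MOI 5; unphagocytosed bacteria washed off. Compound added at three concentrations (0.75, 7.5, 75 µg/mL) for 7 days. At 0 and 7 days cells lysed with SDS, DNase-treated and plated on 7H10 for CFU; log reduction reported.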

[17] = tested on: Mycobacterium tuberculosis; assay: Antimycobacterial activity against Mycobacterium tuberculosis H37Rv SRI 1345 at MIC after 7 days by broth microdilution assay relative to control; type: functional
[18] = tested on: Mycobacterium tuberculosis; assay: Antimycobacterial activity against Mycobacterium tuberculosis H37Rv ATCC 27294 at 12.5 to 100 ug/ml after 7 days by microplate Alamar blue assay relative to control; type: functional; summary of the method: as §1
[19] = Cytotoxicity against mouse J774A1 cells assessed as cell viability at 75 ug/ml after 7 days by MTT assay relative to control; type: cell-based, J774.A1; details: read-out: Activity
Summary of the method: (§3)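 Uninfected murine J774 macrophages grown in RPMI 1640 with L-glutamine and FBS at 37 °C, 5% CO2. Cells seeded at 2.0 × 10^5 per well in 10% FBS, then switched to 1% FBS overnight. Run in parallel with the 7-day infection assay. […] Read out by MTT as percent viability.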

[20] = tested on: Mycobacterium tuberculosis; assay: Antimycobacterial activity against Mycobacterium tuberculosis H37Rv ATCC 27294 at 0.79 ug/ml after 7 days by microplate Alamar blue assay relative to control; type: functional; details: H37Rv ATCC 27294, 168 h; summary of the method: as §1
[21] = tested on: Mycobacterium tuberculosis; assay: […] activity against Mycobacterium tuberculosis H37Rv SRI 1345 after 16 to 21 days; type: functional
Summary of the method: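 MBC, done after MIC testing in H37Rv SRI 1345: diluted aliquots from wells without macroscopic growth are plated on Middlebrook 7H10 agar and incubated 16–21 days at 37 °C. CFUs are counted. MBC is the lowest concentration giving 99.9% kill; rejection value is ≥40 colonies.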

[22] = Cytotoxicity against mouse J774A1 cells assessed as cell viability at 0.75 ug/ml after 7 days by MTT assay relative to control; type: cell-based, J774.A1; details: read-out: Activity; summary of the method: as §3
[23] = Cytotoxicity against mouse J774A1 cells assessed as cell viability at 7.5 ug/ml after 7 days by MTT assay relative to control; type: cell-based, J774.A1; details: read-out: Activity; summary of the method: as §3
[24] = tested on: Mycobacterium tuberculosis; assay: Antimycobacterial activity against Mycobacterium tuberculosis H37Rv SRI 1345 infected in mouse J774A1 cells assessed as reduction in bacterial growth at 7.5 ug/ml after 7 days relative to control; type: functional, J774.A1; summary of the method: as §2
[25] = tested on: Mycobacterium tuberculosis; assay: Antimycobacterial activity against Mycobacterium tuberculosis H37Rv ATCC 27294 at 0.31 ug/ml after 7 days by microplate Alamar blue assay relative to control; type: functional; details: H37Rv ATCC 27294, 168 h; summary of the method: as §1
[26] = tested on: Mycobacterium tuberculosis; assay: Antimycobacterial activity against Mycobacterium tuberculosis H37Rv SRI 1345 infected in mouse J774A1 cells assessed as reduction in bacterial growth at 0.75 ug/ml after 7 days relative to control; type: functional, J774.A1; summary of the method: as §2
[27] = tested on: Mycobacterium tuberculosis; assay: Antimycobacterial activity against Mycobacterium tuberculosis H37Rv SRI 1345 after 7 days by broth microdilution assay; type: functional; details: H37Rv SRI 1345, 168 h

SMILES | inhibition at 100 µg/mL [1] [%] | MIC90 [2] [µM] | inhibition at 50 µg/mL [3] [%] | IC50 [5] [µg/mL] | IC90 [5] [µg/mL] | inhibition at 12.5 µg/mL [6] [%] | inhibition at 6.25 µg/mL [11] [%] | inhibition at 3.13 µg/mL [13] [%] | inhibition at 1.56 µg/mL [14] [%] | also measured
N[C@@H]1CONC1=O [CYCLOSERINE] | 97.7 | 25 (≈ 2.55 µg/mL) | 96.3 | 12.5 (≈ 122 µM) | 13.5 (≈ 132 µM) | 51 |  |  |  | inhibition at 25 µg/mL [4]: 93.9%
NCC[C@H](O)C(=O)N[C@@H]1C[C@H](N)[C@@H](O[C@H]2O[C@H](CN)[C@@H](O)[C@H](O)[C@H]2O)[C@H](O)[C@H]1O[C@H]1O[C@H](CO)[C@@H](O)[C@H](N)[C@H]1O [AMIKACIN] |  | 0.16 (≈ 0.0937 µg/mL) |  | 0.07 (≈ 0.12 µM) | 0.08 (≈ 0.137 µM) |  |  |  |  | inhibition (INH) [7]: 96%; inhibition at 0.63 µg/mL [8]: 97.3%; inhibition at 0.08 µg/mL [9]: 79.8%; inhibition (INH) [10]: 98%
CC[C@@H](CO)NCCN[C@@H](CC)CO [ETHAMBUTOL] | 90 | 12.5 (≈ 2.55 µg/mL) |  | < 1.56 | 32.8 (≈ 160 µM) |  | 86.6 | 84.3 | 69.1 | inhibition (INH) [12]: 89%
CCOC(=O)c1cc(C(=O)c2ccccc2)n2ccc(-c3ccn4c(C(=O)c5ccc(OC)cc5)cc(C(=O)OC)c4c3)cc12 | -4.5 | > 100 | 5.3 | > 100 | > 100 | 0.8 |  |  | -2 | 
CCOC(=O)c1cc(C(=O)c2ccccc2)n2ccc(-c3cc[n+](CC(=O)c4ccc(OC)cc4)cc3)cc12.[Br-] |  | 12.5 |  | 3.88 | 13.1 |  | 65.1 | 38.6 |  | INH [15]: 1.17 µg/mL; fold change (FC) [16]: 3.11; inhibition (INH) [17]: 51%; inhibition (INH) [18]: 98.5%; viability at 168 h, 75 ug/ml [19]: < 10%; inhibition at 0.79 µg/mL [20]: 9.9%; Activity [21]: inactive; viability at 168 h, 0.75 ug/ml [22]: 86%; viability at 168 h, 7.5 ug/ml [23]: 71%; fold change (FC) [24]: 2.65; MIC90 [25]: 12.5 µM; fold change (FC) [26]: 1.19; MIC [27]: 2.34 µg/mL
CCOC(=O)c1cc(C(N)=O)n2ccc(-c3ccncc3)cc12 | -17 | > 100 | 2 | > 100 | > 100 | 4 |  |  | 2.8 | 
